Measurements from paper PMC11661184 (bioRxiv, 2024).
No end group written: not given here.

Tested on: CaM (Calmodulin-agarose)
Assay: CaM-agarose pulldown of TRPA1 constructs
Assay type: binding
Details: for CaM binding of MBP-tagged C-terminal peptides: expressed in HEK293T; for CaM binding of truncated hTRPA1 constructs: CaM-agarose pulldown, HEK293T lysate, immunoblot
Method in brief: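 HEK293T cells were transfected with tagged TRPA1 constructs and lysed after 16-24 h in Tris pH 8.0 buffer containing 5 mM DDM and 500 µM EGTA. Free Ca²⁺ was set with CaCl₂, calculated from EGTA constants. 100 µg lysate was incubated with CaM-agarose for 1 h at 4 °C, washed, then eluted with 5 mM EGTA. Detection was by anti-FLAG or anti-MBP immunoblot, with tubulin input control. Enrichment is relative to the maximum within each replicate.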

Row | Molecule | CaM binding of truncated hTRPA1 constructs | also measured
1 | hTRPA1^1079–1119: MBP-tagged full hTRPA1 unresolved C-terminus (EDDDSHCSFQDRFKKEQMEQRNSRWNTVLRAVKAKTHHLEP; also: MBP-tagged) | – | CaM binding of MBP-tagged C-terminal peptides (absence or presence of Ca2+): bound CaM in a Ca^2+-dependent manner
2 | hTRPA1^1099–1119: MBP-tagged smaller fragment of hTRPA1 C-terminus (RNSRWNTVLRAVKAKTHHLEP; also: MBP-tagged) | – | CaM binding of MBP-tagged C-terminal peptides (absence or presence of Ca2+): bound CaM in a Ca^2+-dependent manner
3 | WT mouse: WT mouse TRPA1, MBP-tagged | – | CaM binding of TRPA1 species orthologues (MBP-tagged constructs, absence or presence of Ca2+, four independent experiments): bound CaM in a Ca^2+-dependent manner
4 | hTRPA1^Δ1079–1119 (protein) MKRSLRKMWRPGEKKEPQGVVYEDVPDDTEDFKESLKVVFEGSAYGLQNFNKQKKLKRCDDMDTFFLHYAAAEGQIELMEKITRDSSLEVLHEMDDYGNTPLHCAVEKNQIESVKFLLSRGANPNLRNFNMMAPLHIAVQGMNNEVMKVLLEHRTIDVNLEGENGNTAVIIACTTNNSEALQILLKKGAKPCKSNKWGCFPIHQAAFSGSKECMEIILRFGEEHGYSRQLHINFMNNGKATPLHLAVQNGDLEMIKMCLDNGAQIDPVEKGRCTAIHFAATQGATEIVKLMISSYSGSVDIVNTTDGCHETMLHRASLFDHHELADYLISVGADINKIDSEGRSPLILATASASWNIVNLLLSKGAQVDIKDNFGRNFLHLTVQQPYGLKNLRPEFMQMQQIKELVMDEDNDGCTPLHYACRQGGPGSVNNLLGFNVSIHSKSKDKKSPLHFAASYGRINTCQRLLQDISDTRLLNEGDLHGMTPLHLAAKNGHDKVVQLLLKKGALFLSDHNGWTALHHASMGGYTQTMKVILDTNLKCTDRLDEDGNTALHFAAREGHAKAVALLLSHNADIVLNKQQASFLHLALHNKRKEVVLTIIRSKRWDECLKIFSHNSPGNKCPITEMIEYLPECMKVLLDFCMLHSTEDKSCRDYYIEYNFKYLQCPLEFTKKTPTQDVIYEPLTALNAMVQNNRIELLNHPVCKEYLLMKWLAYGFRAHMMNLGSYCLGLIPMTILVVNIKPGMAFNSTGIINETSDHSEILDTTNSYLIKTCMILVFLSSIFGYCKEAGQIFQQKRNYFMDISNVLEWIIYTTGIIFVLPLFVEIPAHLQWQCGAIAVYFYWMNFLLYLQRFENCGIFIVMLEVILKTLLRSTVVFIFLLLAFGLSFYILLNLQDPFSSPLLSIIQTFSMMLGDINYRESFLEPYLRNELAHPVLSFAQLVSFTIFVPIVLMNLLIGLAVGDIAEVQKHASLKRIAMQVELHTSLEKKLPLWFLRKVDQKSTIVYPNKPRSGGMLFHIFCFLFCTGEIRQEIPNADKSLEMEILKQKYRLKDLTFLLEKQHELIKLIIQKMEIISET | ablated Ca^2+/CaM binding | –
5 | L1107A (protein, UniProt O75762 1-1119, looked up, variant L1107A) Transient receptor potential …: MKRSLRKMWRPGEKKEPQGVVYEDVPDDTEDFKESLKVVFEGSAYGLQNFNKQKKLKRCDDMDTFFLHYAAAEGQIELMEKITRDSSLEVLHEMDDYGNTPLHCAVEKNQIESVKFLLSRGANPNLRNFNMMAPLHIAVQGMNNEVMKVLLEHRTIDVNLEGENGNTAVIIACTTNNSEALQILLKKGAKPCKSNKWGCFPIHQAAFSGSKECMEIILRFGEEHGYSRQLHINFMNNGKATPLHLAVQNGDLEMIKMCLDNGAQIDPVEKGRCTAIHFAATQGATEIVKLMISSYSGSVDIVNTTDGCHETMLHRASLFDHHELADYLISVGADINKIDSEGRSPLILATASASWNIVNLLLSKGAQVDIKDNFGRNFLHLTVQQPYGLKNLRPEFMQMQQIKELVMDEDNDGCTPLHYACRQGGPGSVNNLLGFNVSIHSKSKDKKSPLHFAASYGRINTCQRLLQDISDTRLLNEGDLHGMTPLHLAAKNGHDKVVQLLLKKGALFLSDHNGWTALHHASMGGYTQTMKVILDTNLKCTDRLDEDGNTALHFAAREGHAKAVALLLSHNADIVLNKQQASFLHLALHNKRKEVVLTIIRSKRWDECLKIFSHNSPGNKCPITEMIEYLPECMKVLLDFCMLHSTEDKSCRDYYIEYNFKYLQCPLEFTKKTPTQDVIYEPLTALNAMVQNNRIELLNHPVCKEYLLMKWLAYGFRAHMMNLGSYCLGLIPMTILVVNIKPGMAFNSTGIINETSDHSEILDTTNSYLIKTCMILVFLSSIFGYCKEAGQIFQQKRNYFMDISNVLEWIIYTTGIIFVLPLFVEIPAHLQWQCGAIAVYFYWMNFLLYLQRFENCGIFIVMLEVILKTLLRSTVVFIFLLLAFGLSFYILLNLQDPFSSPLLSIIQTFSMMLGDINYRESFLEPYLRNELAHPVLSFAQLVSFTIFVPIVLMNLLIGLAVGDIAEVQKHASLKRIAMQVELHTSLEKKLPLWFLRKVDQKSTIVYPNKPRSGGMLFHIFCFLFCTGEIRQEIPNADKSLEMEILKQKYRLKDLTFLLEKQHELIKLIIQKMEIISETEDDDSHCSFQDRFKKEQMEQRNSRWNTVARAVKAKTHHLEP | – | CaM binding at basal Ca2+ concentration (basal Ca2+, n=3 independent experiments): partial reduction in binding
6 | hTRPA1^Δ1–61 (protein) MDTFFLHYAAAEGQIELMEKITRDSSLEVLHEMDDYGNTPLHCAVEKNQIESVKFLLSRGANPNLRNFNMMAPLHIAVQGMNNEVMKVLLEHRTIDVNLEGENGNTAVIIACTTNNSEALQILLKKGAKPCKSNKWGCFPIHQAAFSGSKECMEIILRFGEEHGYSRQLHINFMNNGKATPLHLAVQNGDLEMIKMCLDNGAQIDPVEKGRCTAIHFAATQGATEIVKLMISSYSGSVDIVNTTDGCHETMLHRASLFDHHELADYLISVGADINKIDSEGRSPLILATASASWNIVNLLLSKGAQVDIKDNFGRNFLHLTVQQPYGLKNLRPEFMQMQQIKELVMDEDNDGCTPLHYACRQGGPGSVNNLLGFNVSIHSKSKDKKSPLHFAASYGRINTCQRLLQDISDTRLLNEGDLHGMTPLHLAAKNGHDKVVQLLLKKGALFLSDHNGWTALHHASMGGYTQTMKVILDTNLKCTDRLDEDGNTALHFAAREGHAKAVALLLSHNADIVLNKQQASFLHLALHNKRKEVVLTIIRSKRWDECLKIFSHNSPGNKCPITEMIEYLPECMKVLLDFCMLHSTEDKSCRDYYIEYNFKYLQCPLEFTKKTPTQDVIYEPLTALNAMVQNNRIELLNHPVCKEYLLMKWLAYGFRAHMMNLGSYCLGLIPMTILVVNIKPGMAFNSTGIINETSDHSEILDTTNSYLIKTCMILVFLSSIFGYCKEAGQIFQQKRNYFMDISNVLEWIIYTTGIIFVLPLFVEIPAHLQWQCGAIAVYFYWMNFLLYLQRFENCGIFIVMLEVILKTLLRSTVVFIFLLLAFGLSFYILLNLQDPFSSPLLSIIQTFSMMLGDINYRESFLEPYLRNELAHPVLSFAQLVSFTIFVPIVLMNLLIGLAVGDIAEVQKHASLKRIAMQVELHTSLEKKLPLWFLRKVDQKSTIVYPNKPRSGGMLFHIFCFLFCTGEIRQEIPNADKSLEMEILKQKYRLKDLTFLLEKQHELIKLIIQKMEIISETEDDDSHCSFQDRFKKEQMEQRNSRWNTVLRAVKAKTHHLEP | did not affect Ca^2+/CaM binding | –
7 | hTRPA1^S488-T1078: minimal hTRPA1 construct previously used for structural determination, retains the CaMBD (protein) SPLHFAASYGRINTCQRLLQDISDTRLLNEGDLHGMTPLHLAAKNGHDKVVQLLLKKGALFLSDHNGWTALHHASMGGYTQTMKVILDTNLKCTDRLDEDGNTALHFAAREGHAKAVALLLSHNADIVLNKQQASFLHLALHNKRKEVVLTIIRSKRWDECLKIFSHNSPGNKCPITEMIEYLPECMKVLLDFCMLHSTEDKSCRDYYIEYNFKYLQCPLEFTKKTPTQDVIYEPLTALNAMVQNNRIELLNHPVCKEYLLMKWLAYGFRAHMMNLGSYCLGLIPMTILVVNIKPGMAFNSTGIINETSDHSEILDTTNSYLIKTCMILVFLSSIFGYCKEAGQIFQQKRNYFMDISNVLEWIIYTTGIIFVLPLFVEIPAHLQWQCGAIAVYFYWMNFLLYLQRFENCGIFIVMLEVILKTLLRSTVVFIFLLLAFGLSFYILLNLQDPFSSPLLSIIQTFSMMLGDINYRESFLEPYLRNELAHPVLSFAQLVSFTIFVPIVLMNLLIGLAVGDIAEVQKHASLKRIAMQVELHTSLEKKLPLWFLRKVDQKSTIVYPNKPRSGGMLFHIFCFLFCTGEIRQEIPNADKSLEMEILKQKYRLKDLTFLLEKQHELIKLIIQKMEIISET | failed to bind CaM in vitro | –
8 | hTRPA1^M62-T1078: hTRPA1 construct containing full ARD but lacking the structurally unresolved N- and C-termini (protein) MDTFFLHYAAAEGQIELMEKITRDSSLEVLHEMDDYGNTPLHCAVEKNQIESVKFLLSRGANPNLRNFNMMAPLHIAVQGMNNEVMKVLLEHRTIDVNLEGENGNTAVIIACTTNNSEALQILLKKGAKPCKSNKWGCFPIHQAAFSGSKECMEIILRFGEEHGYSRQLHINFMNNGKATPLHLAVQNGDLEMIKMCLDNGAQIDPVEKGRCTAIHFAATQGATEIVKLMISSYSGSVDIVNTTDGCHETMLHRASLFDHHELADYLISVGADINKIDSEGRSPLILATASASWNIVNLLLSKGAQVDIKDNFGRNFLHLTVQQPYGLKNLRPEFMQMQQIKELVMDEDNDGCTPLHYACRQGGPGSVNNLLGFNVSIHSKSKDKKSPLHFAASYGRINTCQRLLQDISDTRLLNEGDLHGMTPLHLAAKNGHDKVVQLLLKKGALFLSDHNGWTALHHASMGGYTQTMKVILDTNLKCTDRLDEDGNTALHFAAREGHAKAVALLLSHNADIVLNKQQASFLHLALHNKRKEVVLTIIRSKRWDECLKIFSHNSPGNKCPITEMIEYLPECMKVLLDFCMLHSTEDKSCRDYYIEYNFKYLQCPLEFTKKTPTQDVIYEPLTALNAMVQNNRIELLNHPVCKEYLLMKWLAYGFRAHMMNLGSYCLGLIPMTILVVNIKPGMAFNSTGIINETSDHSEILDTTNSYLIKTCMILVFLSSIFGYCKEAGQIFQQKRNYFMDISNVLEWIIYTTGIIFVLPLFVEIPAHLQWQCGAIAVYFYWMNFLLYLQRFENCGIFIVMLEVILKTLLRSTVVFIFLLLAFGLSFYILLNLQDPFSSPLLSIIQTFSMMLGDINYRESFLEPYLRNELAHPVLSFAQLVSFTIFVPIVLMNLLIGLAVGDIAEVQKHASLKRIAMQVELHTSLEKKLPLWFLRKVDQKSTIVYPNKPRSGGMLFHIFCFLFCTGEIRQEIPNADKSLEMEILKQKYRLKDLTFLLEKQHELIKLIIQKMEIISET | failed to bind CaM | –
